Test results reported in ChEMBL document CHEMBL2375313, “Synthesis, in vitro antitumor evaluation and DNA-binding study of novel tetrahydroquinolines and some derived tricyclic and tetracyclic ring systems” (Eur J Med Chem, 2013).

Assays:
Format in all cases: functional
Hs-578T = experiment: Cytotoxicity against human Hs578T cells assessed as growth inhibition at 10 uM after 48 hrs by sulphorhodamine B assay; conditions: read-out: GI
Outline: (§1)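 NCI-60 one-dose screen per the NCI Drug Evaluation Branch protocol. Cells given a single 10 µM concentration with 48 h continuous exposure. Growth estimated by sulphorhodamine B protein assay. Result expressed as percentage growth inhibition relative to untreated growth.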

HL-60(TB) = experiment: Cytotoxicity against human HL-60(TB) cells assessed as growth inhibition at 10 uM after 48 hrs by sulphorhodamine B assay; conditions: HL-60, 48 h, read-out: GI
Outline: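 NCI-60 one-dose primary screen run to the Drug Evaluation Branch protocol. Cells are exposed to a single 10 µM concentration for 48 h continuously, and growth is read by SRB protein assay. Data are reported as percent growth of treated cells, expressed as % growth inhibition.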

U-251 = experiment: Cytotoxicity against human U251 cells assessed as growth inhibition at 10 uM after 48 hrs by sulphorhodamine B assay; conditions: U-251, 48 h, read-out: GI; outline: as §1
RXF 393 = experiment: Cytotoxicity against human RXF393 cells assessed as growth inhibition at 10 uM after 48 hrs by sulphorhodamine B assay; conditions: RXF 393, 48 h, read-out: GI; outline: as §1
SNB-75 = experiment: Cytotoxicity against human SNB75 cells assessed as growth inhibition at 10 uM after 48 hrs by sulphorhodamine B assay; conditions: SNB-75, 48 h, read-out: GI; outline: as §1
CCRF-CEM = experiment: Cytotoxicity against human CCRF-CEM cells assessed as growth inhibition at 10 uM after 48 hrs by sulphorhodamine B assay; conditions: read-out: GI; outline: as §1
LOX IMVI = experiment: Cytotoxicity against human LOXIMVI cells assessed as growth inhibition at 10 uM after 48 hrs by sulphorhodamine B assay; conditions: read-out: GI; outline: as §1
MCF7 = experiment: Cytotoxicity against human MCF7 cells assessed as growth inhibition at 10 uM after 48 hrs by sulphorhodamine B assay; conditions: MCF7, 48 h, read-out: GI; outline: as §1
IGROV-1 = experiment: Cytotoxicity against human IGROV1 cells assessed as growth inhibition at 10 uM after 48 hrs by sulphorhodamine B assay; conditions: IGROV-1, 48 h, read-out: GI; outline: as §1
HOP-92 = experiment: Cytotoxicity against human HOP92 cells assessed as growth inhibition at 10 uM after 48 hrs by sulphorhodamine B assay; conditions: HOP-92, 48 h, read-out: GI; outline: as §1
OVCAR-4 = experiment: Cytotoxicity against human OVCAR4 cells assessed as growth inhibition at 10 uM after 48 hrs by sulphorhodamine B assay; conditions: OVCAR-4, 48 h, read-out: GI; outline: as §1
T47D = experiment: Cytotoxicity against human T47D cells assessed as growth inhibition at 10 uM after 48 hrs by sulphorhodamine B assay; conditions: read-out: GI; outline: as §1
CAKI-1 = experiment: Cytotoxicity against human Caki1 cells assessed as growth inhibition at 10 uM after 48 hrs by sulphorhodamine B assay; conditions: CAKI-1, 48 h, read-out: GI; outline: as §1
HT-29 = experiment: Cytotoxicity against human HT-29 cells assessed as growth inhibition at 10 uM after 48 hrs by sulphorhodamine B assay; conditions: HT-29, 48 h, read-out: GI; outline: as §1
HCT-15 = experiment: Cytotoxicity against human HCT15 cells assessed as growth inhibition at 10 uM after 48 hrs by sulphorhodamine B assay; conditions: HCT-15, 48 h, read-out: GI; outline: as §1
UO-31 = experiment: Cytotoxicity against human UO31 cells assessed as growth inhibition at 10 uM after 48 hrs by sulphorhodamine B assay; conditions: UO-31, 48 h, read-out: GI; outline: as §1
OVCAR-5 = experiment: Cytotoxicity against human OVCAR5 cells assessed as growth inhibition at 10 uM after 48 hrs by sulphorhodamine B assay; conditions: OVCAR-5, 48 h, read-out: GI; outline: as §1
NCI/ADR-RES = experiment: Cytotoxicity against human NCI/ADR-RES cells assessed as growth inhibition at 10 uM after 48 hrs by sulphorhodamine B assay; conditions: read-out: GI; outline: as §1
MDA-MB-468 = experiment: Cytotoxicity against human MDA-MB-468 cells assessed as growth inhibition at 10 uM after 48 hrs by sulphorhodamine B assay; conditions: MDA-MB-468, 48 h, read-out: GI; outline: as §1
K562 = experiment: Cytotoxicity against human K562 cells assessed as growth inhibition at 10 uM after 48 hrs by sulphorhodamine B assay; conditions: K562, 48 h, read-out: GI; outline: as §1
M14 = experiment: Cytotoxicity against human M14 cells assessed as growth inhibition at 10 uM after 48 hrs by sulphorhodamine B assay; conditions: M14, 48 h, read-out: GI; outline: as §1
RPMI-8226 = experiment: Cytotoxicity against human RPMI8226 cells assessed as growth inhibition at 10 uM after 48 hrs by sulphorhodamine B assay; conditions: RPMI-8226, 48 h, read-out: GI; outline: as §1
SF-295 = experiment: Cytotoxicity against human SF295 cells assessed as growth inhibition at 10 uM after 48 hrs by sulphorhodamine B assay; conditions: SF-295, 48 h, read-out: GI; outline: as §1
SK-OV-3 = experiment: Cytotoxicity against human SKOV3 cells assessed as growth inhibition at 10 uM after 48 hrs by sulphorhodamine B assay; conditions: SK-OV-3, 48 h, read-out: GI; outline: as §1
MOLT-4 = experiment: Cytotoxicity against human MOLT4 cells assessed as growth inhibition at 10 uM after 48 hrs by sulphorhodamine B assay; conditions: MOLT-4, 48 h, read-out: GI; outline: as §1
NCI-H522 = experiment: Cytotoxicity against human NCI-H522 cells assessed as growth inhibition at 10 uM after 48 hrs by sulphorhodamine B assay; conditions: NCI-H522, 48 h, read-out: GI; outline: as §1
[1] = Cytotoxicity against human EKVX cells assessed as growth inhibition at 10 uM after 48 hrs by sulphorhodamine B assay; conditions: read-out: GI; outline: as §1
SNB-19 = experiment: Cytotoxicity against human SNB19 cells assessed as growth inhibition at 10 uM after 48 hrs by sulphorhodamine B assay; conditions: SNB-19, 48 h, read-out: GI; outline: as §1
UACC-62 = experiment: Cytotoxicity against human UACC62 cells assessed as growth inhibition at 10 uM after 48 hrs by sulphorhodamine B assay; conditions: UACC-62, 48 h, read-out: GI; outline: as §1
A498 = experiment: Cytotoxicity against human A498 cells assessed as growth inhibition at 10 uM after 48 hrs by sulphorhodamine B assay; conditions: A498, 48 h, read-out: GI; outline: as §1
MDA-MB-435 = experiment: Cytotoxicity against human MDA-MB-435 cells assessed as growth inhibition at 10 uM after 48 hrs by sulphorhodamine B assay; conditions: MDA-MB-435, 48 h, read-out: GI; outline: as §1
A549 = experiment: Cytotoxicity against human A549 cells assessed as growth inhibition at 10 uM after 48 hrs by sulphorhodamine B assay; conditions: A549, 48 h, read-out: GI; outline: as §1
DU-145 = experiment: Cytotoxicity against human DU145 cells assessed as growth inhibition at 10 uM after 48 hrs by sulphorhodamine B assay; conditions: DU-145, 48 h, read-out: GI; outline: as §1
PC-3 = experiment: Cytotoxicity against human PC3 cells assessed as growth inhibition at 10 uM after 48 hrs by sulphorhodamine B assay; conditions: PC-3, 48 h, read-out: GI; outline: as §1
SF-268 = experiment: Cytotoxicity against human SF268 cells assessed as growth inhibition at 10 uM after 48 hrs by sulphorhodamine B assay; conditions: SF-268, 48 h, read-out: GI; outline: as §1
SK-MEL-5 = experiment: Cytotoxicity against human SK-MEL-5 cells assessed as growth inhibition at 10 uM after 48 hrs by sulphorhodamine B assay; conditions: SK-MEL-5, 48 h, read-out: GI; outline: as §1
ACHN = experiment: Cytotoxicity against human ACHN cells assessed as growth inhibition at 10 uM after 48 hrs by sulphorhodamine B assay; conditions: read-out: GI; outline: as §1
NCI-H23 = experiment: Cytotoxicity against human NCI-H23 cells assessed as growth inhibition at 10 uM after 48 hrs by sulphorhodamine B assay; conditions: NCI-H23, 48 h, read-out: GI; outline: as §1
HCT-116 = experiment: Cytotoxicity against human HCT116 cells assessed as growth inhibition at 10 uM after 48 hrs by sulphorhodamine B assay; conditions: HCT-116, 48 h, read-out: GI; outline: as §1
SR = experiment: Cytotoxicity against human SR cells assessed as growth inhibition at 10 uM after 48 hrs by sulphorhodamine B assay; conditions: read-out: GI; outline: as §1
SK-MEL-2 = experiment: Cytotoxicity against human SK-MEL-2 cells assessed as growth inhibition at 10 uM after 48 hrs by sulphorhodamine B assay; conditions: SK-MEL-2, 48 h, read-out: GI; outline: as §1

In the case of `COc1ccc(-c2c3c(nc4ncnc(N)c24)C(C)CCC3)cc1` (stereo unspecified), the inhibition of growth at 10 µM (Hs-578T) is reported as < 10%, the inhibition of growth at 10 µM (HL-60(TB)) is reported as < 10% and the inhibition of growth at 10 µM (U-251) is reported as 18.5%. It also gave an inhibition of growth at 10 µM (RXF 393) of 20.3%, an inhibition of growth at 10 µM (SNB-75) of 20.5% and an inhibition of growth at 10 µM (CCRF-CEM) of 23%. For the same molecule, the inhibition of growth at 10 µM (LOX IMVI) was 13%, the inhibition of growth at 10 µM (MCF7) was < 10% and the inhibition of growth at 10 µM (IGROV-1) was < 10%. For the same molecule, the inhibition of growth at 10 µM (HOP-92) was 20.4%, the inhibition of growth at 10 µM (OVCAR-4) was 12.6% and the inhibition of growth at 10 µM (T47D) was 47.7%. For the same molecule, the inhibition of growth at 10 µM (CAKI-1) was < 10%, the inhibition of growth at 10 µM (HT-29) was < 10% and the inhibition of growth at 10 µM (HCT-15) was 20%. For the same molecule, the inhibition of growth at 10 µM (UO-31) was 10.4%, the inhibition of growth at 10 µM (OVCAR-5) was < 10% and the inhibition of growth at 10 µM (NCI/ADR-RES) was 16.3%. The inhibition of growth at 10 µM (MDA-MB-468) was 11.3%, the inhibition of growth at 10 µM (K562) was 23.4% and the inhibition of growth at 10 µM (M14) was < 10%. For the same molecule, the inhibition of growth at 10 µM (RPMI-8226) was 25%, the inhibition of growth at 10 µM (SF-295) was < 10% and the inhibition of growth at 10 µM (SK-OV-3) was < 10%. For the same molecule, the inhibition of growth at 10 µM (MOLT-4) was 14.3%, the inhibition of growth at 10 µM (NCI-H522) was < 10% and the inhibition of growth at 10 µM [1] was 11.5%. For the same molecule, the inhibition of growth at 10 µM (SNB-19) was 10%, the inhibition of growth at 10 µM (UACC-62) was 20.9% and the inhibition of growth at 10 µM (A498) was < 10%. For the same molecule, the inhibition of growth at 10 µM (MDA-MB-435) was < 10%, the inhibition of growth at 10 µM (A549) was < 10% and the inhibition of growth at 10 µM (DU-145) was < 10%. For the same molecule, the inhibition of growth at 10 µM (PC-3) was 15%, the inhibition of growth at 10 µM (SF-268) was < 10% and the inhibition of growth at 10 µM (SK-MEL-5) was 10%. The inhibition of growth at 10 µM (ACHN) was 10%, the inhibition of growth at 10 µM (NCI-H23) was < 10% and the inhibition of growth at 10 µM (HCT-116) was 14.2%. For the same molecule, the inhibition of growth at 10 µM (SR) was 17.3% and the inhibition of growth at 10 µM (SK-MEL-2) was < 10%.
